Assay results collected from several papers.
Lines come from different studies, so protocols differ.
Medium: plasma

CONC(=O)c1cccc2c1cc(C)n2-c1nc2c(c(NCc3ccccc3)n1)CCCN2 gave a Tmax of 0.25 h (male Sprague-Dawley rat; oral, 10 mg/kg, single dose).
C=CC(=O)N1CCC([C@@H]2CCNc3c(C(N)=O)c(-c4ccc(Oc5ccccc5)cc4)nn32)CC1 gave a Tmax of 1.5 h (Sprague-Dawley rat; oral, 16 mg/kg).
With COc1ccc(N(Cc2csc(-c3ccccc3)n2)C(=O)CCCCCC(=O)NO)cc1 the Tmax was 0.08 h (female Sprague-Dawley rat; intravenous, 5 mg/kg).
With C[C@H]1[C@@H](O)O[C@@H]2O[C@@]3(C)CC[C@H]4[C@H](C)CC[C@@H]1[C@@]24OO3 the Tmax was 0.75 h (male Sprague-Dawley rat; oral, 10 mg/kg).
The Tmax of O=C1CCC(N2Cc3cc(C4CCN(Cc5ccccc5)CC4)ccc3C2=O)C(=O)N1 (centres unmarked) is reported as 0.14 h (male Sprague-Dawley rat; intravenous, 1 mg/kg).
The Tmax of CCCc1nc2c(C)cc(-c3nc4ccccc4n3C)cc2n1Cc1ccc(-c2ccccc2C(=O)O)cc1 is reported as 3.5 h (male Sprague-Dawley rat; oral, 8 mg/kg, single dose).
With C=CC(=O)N1CCC[C@@H](n2nc(-c3ccc(Oc4ccccc4)cc3)c3c(N)ncnc32)C1 the Tmax was 2 h (male Wistar rat; oral, 40 mg/kg).
The Tmax of C[C@H]1Oc2cc(cnc2N)-c2c(nn(C)c2C#N)CN(C)C(=O)c2ccc(F)cc21 is reported as 11.4 h (male Sprague-Dawley rat; oral, 50 mg/kg, single dose).
C[C@@]12C[C@@]3(O)O[C@@H](O1)[C@]1(COC(=O)c4ccccc4)[C@H]3C[C@@]12O[C@@H]1O[C@H](CO)[C@@H](O)[C@H](O)[C@H]1O has a Tmax of 0.506 h (male Sprague-Dawley rat; oral, 80 mg/kg).
The Tmax of CCCCCCCCCC(=O)N[C@@H](Cc1c[nH]c2ccccc12)C(=O)N[C@H](CC(N)=O)C(=O)N[C@@H](CC(=O)O)C(=O)N[C@@H]1C(=O)NCC(=O)N[C@@H](CCCN)C(=O)N[C@@H](CC(=O)O)C(=O)N[C@H](C)C(=O)N[C@@H](CC(=O)O)C(=O)NCC(=O)N[C@H](CO)C(=O)N[C@@H]([C@H](C)CC(=O)O)C(=O)N[C@@H](CC(=O)c2ccccc2N)C(=O)O[C@@H]1C is reported as 5 h (male Wistar rat; subcutaneous, 125 mg/kg, single dose).
For CC[C@@H]([C@H](C)O)n1ncn(-c2ccc(N3CCN(c4ccc(OC[C@@H]5CO[C@@](Cn6cncn6)(c6ccc(F)cc6F)C5)cc4)CC3)cc2)c1=O, the Tmax was 3.05 h (Sprague-Dawley rat; oral, 40 mg/kg).
For C1=C/COCc2cc(ccc2OCCN2CCCC2)Nc2nccc(n2)-c2cccc(c2)COC/1, the Tmax was 8.67 h (male Sprague-Dawley rat; oral, 36 mg/kg).
CCN(CC)Cc1ccc2cc(COC(=O)Nc3ccc(C(=O)NO)cc3)ccc2c1 gave a Tmax of ~1.72 h (male Sprague-Dawley rat; oral, 10 mg/kg).
The Tmax of COc1cc(-c2cc(C(C)=O)n3ccccc23)c(OC)cc1Cn1ccnc1 is reported as 0.5 h (male Sprague-Dawley rat; oral, 5 mg/kg).
With CN(C)C(=O)c1cc2cnc(Nc3ccc(N4CCNCC4)cn3)nc2n1C1CCCC1 the Tmax was 0.5 h (male Sprague-Dawley rat; intraperitoneal, 100 mg/kg).
For CCCCC(=O)Nc1ccc(-c2ccc3ncn(CCC)c(=O)c3c2)cn1, the Tmax was 0.25 h (male rat; oral, 10 mg/kg).
The Tmax of CCOc1c([C@H](C)n2nc(C)c3c(N)ncnc32)cc(Cl)c(F)c1[C@@H]1CNC(=O)C1 is reported as ~2.42 h (male Sprague-Dawley rat; oral, 2 mg/kg, single dose).
